Reference: article PMC9064050 (RSC Advances, 2019)

What was measured:
[1] = test system: Escherichia coli; test: Kirby–Bauer agar disc diffusion; type: cell-based
Outline: (§1)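 Kirby–Bauer disc diffusion on Mueller–Hinton agar (pH 7.2, autoclaved 121 °C for 15 min, ~4 mm deep, held 2–8 °C for 24 h). Plates spread with 24 h cultures. 6 mm discs loaded with 20 μL of 100 μM test compound. Bacteria incubated at 37 °C for 48 h; fungi at 22 °C for 7 days. Clear-zone diameter measured by ruler; % inhibition by eqn (20) against 6 mm control.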

[2] = test system: Salmonella enteric serovar typhi; test: Kirby–Bauer agar disc diffusion; type: cell-based
Outline: as §1

[3] = test system: Shigella flexneri; test: Kirby–Bauer agar disc diffusion; type: cell-based
Outline: as §1

[4] = test system: Bacillus cereus; test: Kirby–Bauer agar disc diffusion; type: cell-based
Outline: as §1

[5] = test system: Staphylococcus aureus; test: Kirby–Bauer agar disc diffusion; type: cell-based
Outline: as §1

[6] = test system: Pseudomonas aeruginosa; test: Kirby–Bauer agar disc diffusion; type: cell-based
Outline: as §1

[7] = test system: Chromobacterium violaceum; test: Kirby–Bauer agar disc diffusion; type: cell-based
Outline: as §1

[8] = test system: Mucor indicus; test: Kirby–Bauer agar disc diffusion; type: cell-based
Outline: as §1

[9] = test system: Aspergillus niger; test: Kirby–Bauer agar disc diffusion; type: cell-based
Outline: as §1

[10] = test system: Candida albicans; test: Kirby–Bauer agar disc diffusion; type: cell-based
Outline: as §1

[11] = Superoxide scavenging assay
Outline: (§2)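 Absorbance read at 517 nm (DPPH), 230 nm (hydroxyl), 590 nm (superoxide), 546 nm (nitric oxide) and 700 nm (FRAP). FRAP measures the rise in absorbance from Fe3+→Fe2+ reduction with ferricyanide. IC50 taken from % inhibition vs concentration plots.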

[12] = Ferric reducing antioxidant power
Outline: as §2

[13] = Hydroxyl radical scavenging assay
Outline: as §2

[14] = Nitric oxide scavenging assay
Outline: as §2

[15] = DPPH radical scavenging assay
Outline: as §2

[16] = test system: normal human dermal fibroblast (NHDF); test: MTT assay on normal cells; type: cell-based; conditions: normal cell line; 50% cell death following 72 h exposure
Outline: (§3)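 MTT viability: cells seeded at 1 × 10^5 per well and incubated 24 h at 37 °C, 5% CO2. Treated with test compound at 10–100 μg mL−1 (from DMSO). Medium removed, wells PBS-washed, RPMI-1640 plus MTT (5 mg mL−1 solution) added for 4 h at 37 °C. Formazan dissolved in DMSO, read at 570 nm. Triplicate wells; IC50 from % viability; cisplatin as reference.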

[17] = test system: liver cancer (HepG2); test: In vitro anticancer MTT assay; type: cell-based, human; conditions: 50% cell death following 72 h exposure
Outline: as §3

[18] = test system: breast (MCF-7); test: In vitro anticancer MTT assay; type: cell-based, human; conditions: 50% cell death following 72 h exposure
Outline: as §3

[19] = test system: human lung cancer (A549); test: In vitro anticancer MTT assay; type: cell-based; conditions: 50% cell death following 72 h exposure
Outline: as §3

NCC[C@H](O)C(=O)N[C@@H]1C[C@H](N)[C@@H](O[C@H]2O[C@H](CN)[C@@H](O)[C@H](O)[C@H]2O)[C@H](O)[C@H]1O[C@H]1O[C@H](CO)[C@@H](O)[C@H](N)[C@H]1O [Amikacin, amikacin]
inhibition% ([1]; A = (−) Escherichia coli, from zone diameter, eqn (20)): 73% | zone of inhibition at 100 µM ([1]; Escherichia coli, read-out: diameter of clear zone inhibition): 22 mm | inhibition% ([2]; B = (−)Salmonella enteric serovar typhi, eqn (20)): 73% | zone of inhibition at 100 µM ([2]; Salmonella, TYPHI, read-out: diameter of clear zone inhibition): 22 mm | inhibition% ([3]; E = (−)Shigella flexneri, eqn (20)): 70% | zone of inhibition at 100 µM ([3]; Shigella flexneri, read-out: diameter of clear zone inhibition): 20 mm | zone of inhibition at 100 µM ([4]; Bacillus cereus, read-out: diameter of clear zone inhibition): 20 mm | inhibition% ([4]; G = (+)Bacillus cereus, eqn (20)): 70% | inhibition% ([5]; F = (+)Staphylococcus aureus, eqn (20)): 70% | zone of inhibition at 100 µM ([5]; Staphylococcus aureus, read-out: diameter of clear zone inhibition): 20 mm | inhibition% ([6]; D = (−)Pseudomonas aeruginosa, eqn (20)): 70% | zone of inhibition at 100 µM ([6]; Pseudomonas aeruginosa, read-out: diameter of clear zone inhibition): 20 mm | inhibition% ([7]; C = (−)Chromobacterium violaceum, eqn (20)): 75% | zone of inhibition at 100 µM ([7]; Chromobacterium violaceum, read-out: diameter of clear zone inhibition): 24 mm

C[C@@H]1[C@H](O)[C@@H](C)/C=C/C=C/C=C/C=C/C=C/C=C/C=C/[C@H](O[C@@H]2O[C@H](C)[C@@H](O)[C@H](N)[C@@H]2O)C[C@@H]2O[C@](O)(C[C@@H](O)C[C@@H](O)[C@H](O)CC[C@@H](O)C[C@@H](O)CC(=O)O[C@H]1C)C[C@H](O)[C@H]2C(=O)O [Amphotericin B, amphotericin B]
inhibition% ([8]; J = Mucor indicus, eqn (20)): 65% | zone of inhibition at 100 µM ([8]; Mucor indicus, read-out: diameter of clear zone inhibition): 17 mm | zone of inhibition at 100 µM ([9]; Aspergillus niger, read-out: diameter of clear zone inhibition): 15 mm | inhibition% ([9]; H = Aspergillus niger, eqn (20)): 60% | zone of inhibition at 100 µM ([10]; Candida albicans, read-out: diameter of clear zone inhibition): 17 mm | inhibition% ([10]; I = Candida albicans, eqn (20)): 65%

O=C1O[C@H]([C@@H](O)CO)C(O)=C1O [Ascorbic acid, ascorbic acid]
% Inhibition, superoxide ([11]; 240 µM, 590 nm): 84.85% | IC50 ([11]; read-out: IC50, superoxide): 120 µM | % Inhibition, ferric reducing power ([12]; 240 µM, 700 nm): 88.67% | IC50 ([12]; read-out: IC50, ferric reducing power): 160 µM | % Inhibition, hydroxyl radical ([13]; 240 µM, 230 nm): 78.83% | IC50 ([13]; read-out: IC50, hydroxyl radical): 160 µM | % Inhibition, nitric oxide ([14]; 240 µM, 546 nm): 72.73% | IC50 ([14]; read-out: IC50, nitric oxide): 200 µM | % Inhibition, DPPH ([15]; 240 µM, 517 nm): 82.75% | IC50 ([15]; read-out: IC50, DPPH): 80 µM

N.N.[Cl][Pt][Cl] [Cisplatin, cisplatin]
IC50 NHDF [16]: 08.08 µg/mL | IC50 HepG2 [17]: 06.94 µg/mL | IC50 MCF-7 [18]: 06.11 µg/mL | IC50 A549 [19]: 09.62 µg/mL
